ERb coact inh = ER-beta (human) coactivator binding inhibition; Q92731; TR-FRET ER-beta LBD / SRC1-Cy5 peptide binding; receptor agonist-loaded with 1 µM estradiol; inhibition, % at 25.6 µM; 1.3% of 86,000 active;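 active = compounds whose percent inhibition of the receptor-coactivator binding signal exceeds about 50% in the single-dose screen, limit read from the data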;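 note: 0% = receptor plus peptide wells without compound and 100% = peptide-only wells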
Target sequence (Q92731 whole entry, looked up, the tested form may be a part): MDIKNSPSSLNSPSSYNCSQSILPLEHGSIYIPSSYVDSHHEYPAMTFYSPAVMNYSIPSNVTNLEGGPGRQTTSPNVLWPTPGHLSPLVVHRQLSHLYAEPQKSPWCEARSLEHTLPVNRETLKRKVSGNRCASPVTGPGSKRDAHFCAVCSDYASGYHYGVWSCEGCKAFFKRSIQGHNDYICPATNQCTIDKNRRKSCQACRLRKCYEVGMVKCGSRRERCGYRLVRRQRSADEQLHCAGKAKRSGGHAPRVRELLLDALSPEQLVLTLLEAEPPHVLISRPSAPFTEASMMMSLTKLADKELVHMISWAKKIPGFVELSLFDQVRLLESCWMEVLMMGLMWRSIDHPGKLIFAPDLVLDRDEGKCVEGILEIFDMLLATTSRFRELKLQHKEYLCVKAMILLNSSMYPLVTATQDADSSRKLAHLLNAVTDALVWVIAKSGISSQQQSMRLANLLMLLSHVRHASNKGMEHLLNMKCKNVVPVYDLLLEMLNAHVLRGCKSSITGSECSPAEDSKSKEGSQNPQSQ
ERa SRC1 pot = ER-alpha (human) coactivator binding potentiation | P03372 | TR-FRET ERalpha-LBD/SRC-Cy5 coactivator binding, 2 h; 100 = basal binding, no effect | coactivator binding (% of control), % at 25.6 µM | 1.3% of 86,000 active; in the data active = activity above about 200%;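 note: binding measured in presence of low estradiol as agonist stimulus; 0% = peptide alone without receptor and 100% = receptor with peptide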
SF1 activator = activates the human nuclear receptor SF-1; CHO-K1 Gal4-SF-1 LBD luciferase reporter; % increase over DMSO SF-1-specific signal; activation, % at 10 µM; 1.9% of 65,000 active;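 active = activation above the mean activation of all tested compounds plus 3 SD, cut at about 50% in these data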
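Test system: transient Gal4-SF-1 LBD reporter, CHO-K1; Amount: 4,000 CHO-K1 cells per well; Doses: 10 µM only; Timing: compound exposure 20 h at 37 °C; Signal: luciferase light emission; Read-out basis: percent activation relative to DMSO median and mock-transfected background; Control set: DMSO negative control and −SF1 background wells; Replicates: one test per compound.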
PTK2B oligo ant = blocks oligomerization of human Pyk2 in cells; z-score (the deposit names both 25 µM and 10 µM); Q14289; Q293 cells, Pyk2 FERM NanoBiT luminescence; active compounds read low; 0.83% of 99,000 active;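 active = Z-score of -3 or lower, scaled per plate to the spread of control and sample wells; inactive = z-score above -3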;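 note: negative z-score means lost luminescence so less FERM oligomerization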
ERa coact inh = blocks coactivator binding to human estrogen receptor alpha | P03372 | 1.7% of 86,000 active | inhibition, % at 25.6 µM | TR-FRET ER-alpha LBD / SRC-1 peptide, estradiol-bound; in the data active = inhibition above about 50%;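 note: 0% = receptor plus peptide control and 100% = peptide only without receptor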
RORA act = RORA (human) activation. CHO-K1 Gal4-RORA LBD luciferase reporter, luminescence; percent increase over mock-subtracted basal signal. activation, % at 10 µM. P35398. 1.5% of 65,000 active;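 active = activation above the mean of all tested compounds plus 3 SD, cut at about 49% in these data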;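 note: 0% = DMSO-treated RORA cells and 100% = added signal equal to DMSO minus mock-transfected cells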
An asterisk follows results filed as active; nt = no result given; [ ] = remark or other dose. Sampled rows, rich in hits. Any-hit rate of the full collection: about 4.8%.

SMILES	ERb coact inh	ERa SRC1 pot	SF1 activator	PTK2B oligo ant	ERa coact inh	RORA act
CC(C)C(=O)Nc1ccc2oc(-c3cc(F)c(F)cc3Cl)nc2c1	13.0	217.3*	nt	1.7	5.3	nt
COc1ccc(C2=CC(=O)OC3(CCCC3)O2)cc1	-13.8	105.4	nt	1.39	-4.6	nt
Cc1nn(Cc2ccc(C(=O)Nc3nc4c(C)cccc4s3)o2)c(C)c1Br	26.9	136.5	nt	-0.17	50.3*	nt
CCCCCCCCS(=O)c1sc2nc(C)cc(C)c2c1N (configuration not stated)	-4.1	62.5	nt	-0.1	-1.7	nt
Cc1[nH]c2ccccc2c1Cc1nnc(SCc2ccccc2)o1	1.4	88.5	nt	nt	10.3	nt
C/C(N)=C(/C#N)C(=O)CSc1nnc(Nc2cccc(C)c2C)s1	64.7*	46.8	57.9*	-1.4	52.4*[fluorescence artefact?]	10.7
Cc1ccccc1NC(=O)C1CCC(C)(C(=O)O)C1(C)C (configuration not stated)	-5.7	116.2	-6.4	0.55	3.8	-16.9
COc1ccc(C2=NO[C@@H]3C(=O)N(c4c(C)cccc4C)C(=O)[C@H]23)cc1OC	-6.6	103.5	11.6	-1.06	3.1	-3.2
COc1ccc(Br)cc1/C=c1\sc2nc(-c3ccco3)nn2c1=O	nt	nt	2.5	0.27	nt	-13.7
Cc1ccc(N=C2CCCN2Cc2ccccc2)c(C#N)c1	-2.9	100.0	nt	-1.06	1.3	nt
CCOc1ccc(N(CC)S(=O)(=O)c2ccc3c(c2)n(C)c(=O)c(=O)n3C)cc1	0.9	131.1	nt	nt	10.4	nt
O=C(Nc1cnc2sccn2c1=O)c1ccccc1Cl	-1.0	99.7	52.0*	0.04	-2.6	28.8
Cc1ccc2[nH]c(=O)c(C(c3nnnn3CCc3ccccc3)N3CCOCC3)cc2c1 (configuration not stated)	7.7	75.2	-14.5	0.19	20.3	5.6
CN1CCN(S(=O)(=O)c2ccc(Br)s2)CC1	-7.0	109.9	-24.0	0.33	-10.2	62.7*
Cc1oc2cc(O)cc(C)c2c(=O)c1-c1cnn(-c2ccccc2)c1	-9.8	235.5*[fluorescence artefact?]	3.9	-3.78*	14.0	-23.0
O=C(CSc1cn(Cc2ccccc2)c2ccccc12)Nc1nccs1	-1.0	133.0	84.5*	nt	2.9	75.7*
Cc1sc2ncnc(SC(C)C#N)c2c1C (configuration not stated)	-2.4	93.1	-8.9	-0.78	6.2	-23.4
Cc1nc2nc(C)c(CCC(=O)NCc3ccc4c(c3)OCO4)c(C)n2n1	-8.2	110.4	27.2	-0.77	-3.1	-7.7
CCCCn1c2nc3ccccc3nc2c2c(=N)oc(C)nc21	31.8	314.4*[fluorescence artefact?]	11.7	1.17	6.8	21.6
CCc1c(C)nc2cc(-c3ccc(OC)cc3)[nH]n2c1=O	0.3	92.2	45.1	-0.16	0.7	57.8*
CC(=O)Oc1ccc2ccccc2c1C(NC(=O)C(C)C)c1cccc([N+](=O)[O-])c1 (configuration not stated)	-0.9	102.5	nt	-2.89	-5.2	nt
N#Cc1ccsc1NC(=O)CSc1ncn[nH]1	6.7	76.5	12.6	-0.13	7.9	-3.3
O=C1Nc2ccc(S(=O)(=O)NCc3ccccn3)c3cccc1c23	61.2*[fluorescence artefact?]	80.8	-13.2	1.11	32.8	18.4
CC(C)N(C(=O)CN1C(=O)NC2(CCCCCC2)C1=O)C(C)C	-7.0	117.5	nt	1.84	2.4	nt
O=C(Nn1nnnc1Nc1ccccc1)C12CC3CC(CC(C3)C1)C2	-1.1	112.2	-17.7	-0.44	-6.6	4.5
SMILES	ERb coact inh	ERa SRC1 pot	SF1 activator	PTK2B oligo ant	ERa coact inh	RORA act
Nc1nc2c(s1)CCc1c-2cnn1-c1ccccc1	nt	nt	91.1*	-2.28	nt	16.8
c1ccc(CSc2nnc(-c3c[nH]c4ccccc34)o2)cc1	1.0	151.3	46.0	-1.98	0.3	79.6*
COc1ccc(CCNC(=O)c2cc(-c3ccccc3OC)on2)cc1OC	28.8	235.7*[fluorescence artefact?]	16.8	-0.01	26.1	17.5
Cc1ccc(-c2cc(C(=O)NCc3ccco3)no2)cc1	-21.1	112.2	47.8	-0.33	-8.9	32.2
COc1ccc(CC(=O)Nc2cccc(-c3nnc(-c4ccccc4)o3)c2)cc1OC	16.9	138.4	-6.5	-3.63*	29.6	9.1
CN(C(=O)CSc1nnc(-c2ccco2)o1)C1CCCCC1	-4.8	117.0	29.1	0.34	-1.6	50.1*
COc1ccc(NC(=O)c2cc(CN3C(=O)c4ccccc4C3=O)ccc2OC)cn1	47.2	96.0	7.2	-0.95	82.6*[fluorescence artefact?]	33.6
COc1cc(NC(=O)c2cccs2)c(C(=O)OCC(=O)NCc2ccco2)cc1OC	41.9	88.8	-22.5	-0.79	79.0*	6.9
Cc1ccc2nc(NC(=O)c3ccc(Cn4cc(Cl)cn4)o3)sc2c1	1.7	122.1	12.7	-2.39	4.1	55.4*
CCOC(=O)CC1=C(C(=O)OCC)C(c2cccs2)C(C#N)=C(N)O1 (configuration not stated)	-2.0	90.6	nt	0.72	93.3*[fluorescence artefact?]	nt
CC(C)(C)n1ncc2c(=O)n(CC(=O)Nc3ccc(Cl)cc3)cnc21	4.9	109.3	-11.7	-1.33	8.6	-18.0
O=C(CCl)Nc1ccc(Oc2cnc3ccccc3n2)cc1	nt	nt	nt	-0.5	nt	nt
N#Cc1cccc(NC(=O)CN2NS(=O)(=O)c3ccccc3C2=O)c1	-0.8	86.9	nt	0.34	-4.4	nt
COC(=O)C(/C=N/OCc1ccc([N+](=O)[O-])cc1)NC(=O)c1cccc(Cl)c1 (configuration not stated)	20.4	395.4*[fluorescence artefact?]	nt	3.31	24.5	nt
O=C(NCCN1CCOCC1)c1noc2c1CCc1ccccc1-2	-12.4	119.1	40.7	0.39	3.5	76.9*
Clc1ccc(Nc2nc(-c3ccncc3)cs2)cc1	44.2	117.0	nt	-0.34	76.4*	nt
Cc1ccc(-c2cc(C(=O)N3CCCC3)no2)cc1	-3.8	113.2	-50.9	1.64	-2.6	-50.7
Cc1cccc(NC(=O)c2cnc3sccn3c2=O)c1C	nt	nt	45.3	nt	nt	74.4*
Cn1ccnc1SCC(=O)Nc1cc(C(F)(F)F)ccc1N1CCOCC1	nt	nt	nt	-0.17	nt	nt
COc1ccc(C2CC(c3ccc(OC)cc3)n3nc(NC(=O)c4ccco4)nc3N2)cc1 (configuration not stated)	-6.4	101.5	14.8	-3.79*	1.6	0.6
CC(NC(=O)c1cc2c(=O)n(C)c3ccccc3c2n1C)c1ccc2c(c1)OCCO2 (configuration not stated)	5.8	276.6*[fluorescence artefact?]	22.3	nt	18.7	3.8
Nc1nc(SCc2ccc(Cl)cc2)ns1	-5.8	84.2	12.9	-0.23	-7.3	30.5
COc1cccc(NC(=O)Cn2nnc(C(=O)Nc3ccccc3)c2N)c1	-3.1	107.4	7.1	-0.11	27.9	21.1
CC(=O)c1c(C)nc(-c2ccc(Cl)cc2)nc1N=CN(C)C	37.3	194.6	75.6*	0.98	24.1	67.6*
Cc1ccc(C2=Nc3ccccc3NC(C)(c3ccc(C)o3)C2)o1 (configuration not stated)	4.8	93.2	106.5*	-1.72	-1.1	52.7*

Screens: PubChem BioAssay, several laboratories
